The values below come from ChEMBL document CHEMBL3272325, “Structure-activity relationships of dimeric Catharanthus alkaloids. 1. Deacetylvinblastine amide (vindesine) sulfate” (J Med Chem, 1978).

The test system of data set [1] is B16. The data set can be described thus: Antitumor activity against mouse B16 cells allografted in B6D2F1 mouse assessed as increase in life span at 1.8 mg/kg/day, ip administered on day 1, 5 and 9 measured for 56 days relative to untreated control. In kind it is functional. As to conditions: route intraperitoneal. Summed up:
(§1)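 Male B6D2F1 mice implanted ip on day 0 with 0.25 mL of a 20% (w/v) B16 melanoma brei. Alkaloid sulfate salts given ip on days 1, 5, 9 or on days 5, 9, 13, groups of 10, against 30 untreated controls. Read-outs: median survival time with range of individual deaths, and percent increase in life span, with survivors counted on day 56.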

A short description of data set [2]: Acute toxicity in rat. As to conditions: in vivo. Format: organism-based.
Data set [3] relates to P388. The data set can be described thus: Antitumor activity against mouse P388 cells allografted in mouse assessed as increase in life span at 9 mg/kg/day, ip after 1 day. Format: functional. As to conditions: 24 h, route intraperitoneal. Summed up: (§2)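 P388 ascites implanted ip in mice, 10 animals per group. Sulfate salts given ip either daily on days 1-9 or as a single dose on day 1. Median life span was calculated using all deaths and survivors. Percent increase in life span was taken over untreated controls. The highest nontoxic dose was noted.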

The subject of data set [4] is B16. The data set can be described thus: Antitumor activity against mouse B16 cells allografted in B6D2F1 mouse assessed as mean survival time at 1.8 mg/kg/day, ip administered on day 5, 9 and 13 (reference value: 20.0 days). Format: functional. As to conditions: route intraperitoneal. Summed up:
as §1

In data set [5] the test system is B16. As to the kind of experiment: Antitumor activity against mouse B16 cells allografted in B6D2F1 mouse assessed as increase in life span at 3 mg/kg/day, ip administered on day 1, 5 and 9 measured for 56 days relative to untreated control. Format: functional. As to conditions: route intraperitoneal. Summed up: as §1
Data set [6] concerns B16. As to the kind of experiment: Antitumor activity against mouse B16 cells allografted in B6D2F1 mouse assessed as mean survival time at 1.08 mg/kg/day, ip administered on day 1, 5 and 9 (reference value: 20.0 days). In kind it is functional. As to conditions: route intraperitoneal. The method in brief:
as §1

Data set [7] concerns P388. As to the kind of experiment: Antitumor activity against mouse P388 cells allografted in mouse assessed as increase in life span at 6 mg/kg/day, ip after 1 day. As to conditions: 24 h, route intraperitoneal. Format: functional. Summed up: as §2
In data set [8] the test system is B16. The data set can be described thus: Antitumor activity against mouse B16 cells allografted in B6D2F1 mouse assessed as mean survival time at 3 mg/kg/day, ip administered on day 1, 5 and 9 (reference value: 20.0 days). Format: functional. As to conditions: route intraperitoneal. Summed up: as §1
Data set [9] in a line: Antitumor activity against mouse Gardner lymphosarcoma cell allografted in mouse at 0.2 to 0.3 mg/kg/day, ip. In kind it is functional. As to conditions: route intraperitoneal. The method in brief: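 Ridgeway osteogenic sarcoma and Gardner lymphosarcoma in mice, with sulfate salts given ip daily on days 1-9. Tumor growth inhibition versus controls scored in bands: +++ = 75-100%, ++ = 50-75%, ± = under 25%.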

Data set [10] has as its system B16. As to the kind of experiment: Antitumor activity against mouse B16 cells allografted in B6D2F1 mouse assessed as increase in life span at 0.389 mg/kg/day, ip administered on day 5, 9 and 13 measured for 56 days relative to untreated control. In kind it is functional. As to conditions: route intraperitoneal. The method in brief:
as §1

The test system of data set [11] is B16. As to the kind of experiment: Antitumor activity against mouse B16 cells allografted in B6D2F1 mouse assessed as mean survival time at 3 mg/kg/day, ip administered on day 5, 9 and 13 (reference value: 20.0 days). Format: functional. As to conditions: route intraperitoneal. Summed up: as §1
Data set [12] deals with P388. The data set can be described thus: Antitumor activity against mouse P388 cells allografted in mouse assessed as increase in life span at 0.27 mg/kg/day, ip administered from day 1 to day 9 relative to untreated control. Format: functional. As to conditions: route intraperitoneal. Summed up:
as §2

The subject of data set [13] is P388. As to the kind of experiment: Antitumor activity against mouse P388 cells allografted in mouse assessed as increase in life span at 0.9 mg/kg/day, ip administered from day 1 to day 9 relative to untreated control. Format: functional. As to conditions: route intraperitoneal. Summed up: as §2
The nature of data set [14]: Antitumor activity against mouse P1534(J) cells allografted in mouse assessed as tumor growth inhibition at 0.25 mg/kg/day, ip administered from day 1 to day 9 relative to unreated control. Format: functional. As to conditions: P1534J, route intraperitoneal, read-out: TGI. Summed up: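 P1534(J) leukemia implanted subcutaneously in mice; sulfate salts given ip on days 1-9. Read-out is percent inhibition of tumor growth versus untreated controls.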

Data set [15] concerns P388. The data set can be described thus: Antitumor activity against mouse P388 cells allografted in mouse assessed as increase in life span at 0.4 mg/kg/day, ip administered from day 1 to day 9 relative to untreated control. In kind it is functional. As to conditions: route intraperitoneal. Summed up:
as §2

For data set [16], the system named is P388. The data set can be described thus: Antitumor activity against mouse P388 cells allografted in mouse assessed as increase in life span at 0.6 mg/kg/day, ip administered from day 1 to day 9 relative to untreated control. Format: functional. As to conditions: route intraperitoneal. The method in brief: as §2
Data set [17] deals with B16. As to the kind of experiment: Antitumor activity against mouse B16 cells allografted in B6D2F1 mouse assessed as mean survival time at 0.389 mg/kg/day, ip administered on day 1, 5 and 9 (reference value: 20.0 days). In kind it is functional. As to conditions: route intraperitoneal. Summed up: as §1
The test system of data set [18] is B16. As to the kind of experiment: Antitumor activity against mouse B16 cells allografted in B6D2F1 mouse assessed as increase in life span at 0.648 mg/kg/day, ip administered on day 5, 9 and 13 measured for 56 days relative to untreated control. Format: functional. As to conditions: route intraperitoneal. The method in brief: as §1
Data set [19] concerns B16. As to the kind of experiment: Antitumor activity against mouse B16 cells allografted in B6D2F1 mouse assessed as mean survival time at 0.389 mg/kg/day, ip administered on day 5, 9 and 13 (reference value: 20.0 days). Format: functional. As to conditions: route intraperitoneal. Summed up: as §1
The test system of the next data set is Gallus gallus. As to the kind of experiment: Neurotoxicity in iv dosed chicken assessed as neuromuscular disturbance by measuring loss of balance. As to conditions: in vivo. In kind it is organism-based.

As usually defined, the ILS is how much longer treated animals lived than controls. The term LD50 denotes the dose expected to kill half of the subjects tested. For orientation: TGI means the reduction of tumour growth relative to the control group. A high value points to a stronger effect on the tumour.

Regarding `CC[C@]1(O)C[C@@H]2CN(CCc3c([nH]c4ccccc34)[C@@](C(=O)OC)(c3cc4c(cc3OC)N(C)[C@H]3[C@@](O)(C(N)=O)[C@H](O)[C@]5(CC)C=CCN6CC[C@]43[C@@H]65)C2)C1.O=S(=O)(O)O` [VINDESINE SULFATE], the ILS at 1.8 mg/kg/day with B16 [1] is 142%. In addition, the LD50 in [2] was 2 mg/kg. In addition, the ILS at 9 mg/kg/day in the data set with P388 [3] was 190%. Further, the MST in the data set on B16 [4] came out at 39 days; in the data set with B16 [6], 42 days; in the data set with B16 [8], 47.5 days; with B16 [11], 29.5 days; in the data set with B16 [17] it was 37 days; in the data set on B16 [19], 25 days. Moreover, the ILS at 3 mg/kg/day in the data set on B16 [5] was determined as 138%. The ILS at 6 mg/kg/day with P388 [7] was 109%. Moreover, the TGI in data set [9] came to 75%. The ILS at 0.389 mg/kg/day with B16 [10] was 25%. Further, in the data set with P388 [12], the ILS at 0.27 mg/kg/day turned out to be 172%. In addition, in the data set on P388 [13], the ILS at 0.9 mg/kg/day stood at 177%. In addition, the inhibition in vivo at 0.25 mg/kg/day in data set [14] is 100%. For the same compound, in the data set on P388 [15], the ILS at 0.4 mg/kg/day is 172%. For the same compound, the ILS at 0.6 mg/kg/day in the data set with P388 [16] amounted to 213%. Besides, the ILS at 0.648 mg/kg/day with B16 [18] is 35%. In addition, the Activity entry with Gallus gallus is recorded as “Non-toxic”.
